Source: ChEMBL document CHEMBL1932971, “Synthesis of uriedo and thiouriedo derivatives of peptide conjugated heterocycles - A new class of promising antimicrobials” (2012)
Numbered stars: 1 amine (or outer) side, 2 acyl side, 3 side chain; on linkers, the order of the positions; unused ones are H or OH. Peptide text beside a SMILES is read from it. * marks the point of attachment. Piperazinyl(4-(2,3-Cl2Ph)) = Clc1cccc(N2CCN(*)CC2)c1Cl; Thiocarbamoyl(N-4-ClPh) = S=C(Nc1ccc(Cl)cc1)*; Thiocarbamoyl(4-MeOPh) = COc1ccc(NC(=S)*)cc1; NH(4-MeO-phenyl) = COc1ccc(N*)cc1; NH(4-Cl-phenyl) = Clc1ccc(N*)cc1; X1 = Fc1ccc2c(C3CCN(*)CC3)noc2c1; CO = O=C([*:1])[*:2]

Experiments:
Format in all cases: functional
Conditions in all cases: read-out: DIZ
[1] = tested on: Escherichia coli; experiment: Antibacterial activity against Escherichia coli at 30 ug/ml after 24 hrs by agar well diffusion method
Procedure, shortened: (§1)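 Agar well diffusion. Inocula were grown in nutrient broth at 37 °C for 24 h, then subcultured in nutrient broth at room temperature. Compounds were made as a 1 mg/mL DMSO stock and diluted to 30 µg/mL final. Nutrient agar plates were spread-inoculated and 6 mm wells each got 0.1 mL. Controls were amoxicillin (reference) and DMSO (negative). Incubation was 24 h at 37 °C. Inhibition zone was measured in mm as the mean of three determinations.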

[2] = tested on: Xanthomonas oryzae; experiment: Antibacterial activity against Xanthomonas oryzae at 30 ug/ml after 24 hrs by agar well diffusion method
[3] = tested on: Klebsiella pneumoniae; experiment: Antibacterial activity against Klebsiella pneumoniae at 30 ug/ml after 24 hrs by agar well diffusion method; procedure, shortened: as §1
[4] = tested on: Staphylococcus aureus; experiment: Antibacterial activity against coagulase-positive Staphylococcus aureus at 30 ug/ml after 24 hrs by agar well diffusion method; procedure, shortened: as §1
[5] = tested on: Aspergillus niger; experiment: Antifungal activity against Aspergillus niger at 30 ug/ml after 72 hrs by agar well diffusion method
Procedure, shortened: (§2)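 Fungal well diffusion. Inocula were subcultured in nutrient broth for one day, then spread on solidified medium. Compounds were made as a 1 mg/mL DMSO stock and diluted to 30 µg/mL final. Each 6 mm well got 0.1 mL. Controls were bavistin (reference) and DMSO (negative). Plates stood for 3 days at room temperature. Inhibition zone was measured in mm as the mean of three determinations.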

[6] = tested on: Aspergillus flavus; experiment: Antifungal activity against Aspergillus flavus at 30 ug/ml after 72 hrs by agar well diffusion method; procedure, shortened: as §2
[7] = tested on: Fusarium oxysporum; experiment: Antifungal activity against Fusarium oxysporum at 30 ug/ml after 72 hrs by agar well diffusion method; procedure, shortened: as §2

| SMILES | zone of inhibition at 30 µg/mL [1] | zone of inhibition at 30 µg/mL [2] | zone of inhibition at 30 µg/mL [3] | zone of inhibition at 30 µg/mL [4] | zone of inhibition at 30 µg/mL [5] | zone of inhibition at 30 µg/mL [6] | zone of inhibition at 30 µg/mL [7] |
| --- | --- | --- | --- | --- | --- | --- | --- |
| CC[C@H](C)[C@H](NC(=O)CNC(=O)CNC(=O)Nc1ccc(Cl)cc1)C(=O)N1CCC[C@H]1C(=O)N1CCC(c2noc3cc(F)ccc23)CC1 ({NH(4-Cl-phenyl)-CO}-GGIP-X1) | 26 mm | 22 mm | 18 mm | 19 mm | 27 mm | 24 mm | 26 mm |
| CC[C@H](C)[C@H](NC(=O)CNC(=O)CNC(=S)Nc1ccc(Cl)cc1)C(=O)N1CCC[C@H]1C(=O)N1CCC(c2noc3cc(F)ccc23)CC1 ({Thiocarbamoyl(N-4-ClPh)}-GGIP-X1) | 28 mm | 25 mm | 21 mm | 21 mm | 29 mm | 27 mm | 29 mm |
| CC[C@H](C)[C@H](NC(=O)CNC(=O)CNC(=S)Nc1ccc(Cl)cc1)C(=O)N1CCC[C@H]1C(=O)N1CCN(c2cccc(Cl)c2Cl)CC1 ({Thiocarbamoyl(N-4-ClPh)}-GGIP-{Piperazinyl(4-(2,3-Cl2Ph))}) | 27 mm | 24 mm | 20 mm | 22 mm | 28 mm | 26 mm | 28 mm |
| COc1ccc(NC(=S)NCC(=O)NCC(=O)N[C@@H](Cc2ccccc2)C(=O)N2CCC[C@H]2C(=O)N2CCN(c3cccc(Cl)c3Cl)CC2)cc1 ({Thiocarbamoyl(4-MeOPh)}-GGFP-{Piperazinyl(4-(2,3-Cl2Ph))}) | 23 mm | 21 mm | 20 mm | 18 mm | 29 mm | 22 mm | 24 mm |
| O=C(Nc1ccccc1F)N[C@@H](Cc1c[nH]c2ccccc12)C(=O)N1CCC(c2noc3cc(F)ccc23)CC1 | 11 mm | 11 mm | 8 mm | 8 mm | 12 mm | 9 mm | 8 mm |
| COc1ccc(NC(=S)NCC(=O)N[C@H](C(=O)NCC(=O)N[C@H](C(=O)N2CCC[C@H]2C(=O)N2CCC(c3noc4cc(F)ccc34)CC2)C(C)C)C(C)C)cc1 ({Thiocarbamoyl(4-MeOPh)}-GVGVP-X1) | 28 mm | 28 mm | 26 mm | 24 mm | 31 mm | 26 mm | 26 mm |
| O=C(CNC(=O)Nc1ccc(Cl)cc1)NCC(=O)N[C@@H](Cc1ccccc1)C(=O)N1CCC[C@H]1C(=O)N1CCC(c2noc3cc(F)ccc23)CC1 ({NH(4-Cl-phenyl)-CO}-GGFP-X1) | 28 mm | 25 mm | 23 mm | 21 mm | 31 mm | 26 mm | 28 mm |
| COc1ccc(NC(=S)NCC(=O)N[C@H](C(=O)NCC(=O)N[C@H](C(=O)N2CCC[C@H]2C(=O)N2CCN(c3cccc(Cl)c3Cl)CC2)C(C)C)C(C)C)cc1 ({Thiocarbamoyl(4-MeOPh)}-GVGVP-{Piperazinyl(4-(2,3-Cl2Ph))}) | 27 mm | 26 mm | 22 mm | 22 mm | 29 mm | 23 mm | 24 mm |
| O=C([C@H](Cc1c[nH]c2ccccc12)NC(=S)Nc1ccccc1F)N1CCN(c2cccc(Cl)c2Cl)CC1 | 10 mm | 10 mm | 11 mm | 12 mm | 11 mm | 12 mm | 6 mm |
| COc1ccc(NC(=O)NCC(=O)NCC(=O)N[C@@H](Cc2ccccc2)C(=O)N2CCC[C@H]2C(=O)N2CCC(c3noc4cc(F)ccc34)CC2)cc1 ({NH(4-MeO-phenyl)-CO}-GGFP-X1) | 26 mm | 24 mm | 19 mm | 17 mm | 27 mm | 20 mm | 23 mm |
| O=C([C@H](Cc1c[nH]c2ccccc12)NC(=S)Nc1ccccc1F)N1CCC(c2noc3cc(F)ccc23)CC1 | 13 mm | 12 mm | 9 mm | 9 mm | 13 mm | 10 mm | 7 mm |
| COc1ccc(NC(=S)NCC(=O)NCC(=O)N[C@@H](Cc2ccccc2)C(=O)N2CCC[C@H]2C(=O)N2CCC(c3noc4cc(F)ccc34)CC2)cc1 ({Thiocarbamoyl(4-MeOPh)}-GGFP-X1) | 24 mm | 22 mm | 21 mm | 19 mm | 28 mm | 23 mm | 25 mm |
| COc1ccc(NC(=O)NCC(=O)N[C@@H](Cc2ccccc2)C(=O)NCC(=O)N[C@@H](Cc2ccccc2)C(=O)N2CCC[C@H]2C(=O)N2CCC(c3noc4cc(F)ccc34)CC2)cc1 ({NH(4-MeO-phenyl)-CO}-GFGFP-X1) | 30 mm | 30 mm | 30 mm | 28 mm | 35 mm | 29 mm | 32 mm |
| COc1ccc(NC(=O)NCC(=O)NCC(=O)N[C@@H](Cc2ccccc2)C(=O)N2CCC[C@H]2C(=O)N2CCN(c3cccc(Cl)c3Cl)CC2)cc1 ({NH(4-MeO-phenyl)-CO}-GGFP-{Piperazinyl(4-(2,3-Cl2Ph))}) | 25 mm | 23 mm | 18 mm | 16 mm | 26 mm | 19 mm | 22 mm |
| COc1ccc(NC(=S)NCC(=O)N[C@@H](Cc2ccccc2)C(=O)NCC(=O)N[C@@H](Cc2ccccc2)C(=O)N2CCC[C@H]2C(=O)N2CCC(c3noc4cc(F)ccc34)CC2)cc1 ({Thiocarbamoyl(4-MeOPh)}-GFGFP-X1) | 31 mm | 31 mm | 31 mm | 29 mm | 36 mm | 30 mm | 33 mm |
| O=C(CNC(=S)Nc1ccc(Cl)cc1)NCC(=O)N[C@@H](Cc1ccccc1)C(=O)N1CCC[C@H]1C(=O)N1CCC(c2noc3cc(F)ccc23)CC1 ({Thiocarbamoyl(N-4-ClPh)}-GGFP-X1) | 30 mm | 27 mm | 26 mm | 24 mm | 33 mm | 29 mm | 31 mm |
| O=C(CNC(=O)Nc1ccc(Cl)cc1)NCC(=O)N[C@@H](Cc1ccccc1)C(=O)N1CCC[C@H]1C(=O)N1CCN(c2cccc(Cl)c2Cl)CC1 ({NH(4-Cl-phenyl)-CO}-GGFP-{Piperazinyl(4-(2,3-Cl2Ph))}) | 27 mm | 24 mm | 22 mm | 20 mm | 30 mm | 25 mm | 27 mm |
| O=C(CNC(=S)Nc1ccc(Cl)cc1)NCC(=O)N[C@@H](Cc1ccccc1)C(=O)N1CCC[C@H]1C(=O)N1CCN(c2cccc(Cl)c2Cl)CC1 ({Thiocarbamoyl(N-4-ClPh)}-GGFP-{Piperazinyl(4-(2,3-Cl2Ph))}) | 29 mm | 26 mm | 25 mm | 23 mm | 32 mm | 28 mm | 30 mm |
| COc1ccc(NC(=O)NCC(=O)N[C@H](C(=O)NCC(=O)N[C@H](C(=O)N2CCC[C@H]2C(=O)N2CCC(c3noc4cc(F)ccc34)CC2)C(C)C)C(C)C)cc1 ({NH(4-MeO-phenyl)-CO}-GVGVP-X1) | 26 mm | 33 mm | 27 mm | 23 mm | 30 mm | 27 mm | 27 mm |
| COc1ccc(NC(=S)NCC(=O)N[C@@H](Cc2ccccc2)C(=O)NCC(=O)N[C@@H](Cc2ccccc2)C(=O)N2CCC[C@H]2C(=O)N2CCN(c3cccc(Cl)c3Cl)CC2)cc1 ({Thiocarbamoyl(4-MeOPh)}-GFGFP-{Piperazinyl(4-(2,3-Cl2Ph))}) | 29 mm | 28 mm | 29 mm | 26 mm | 32 mm | 28 mm | 29 mm |
